Experimental data taken from the RNAGym collection of RNA variant scans (doi:10.1126/science.aae0568).
This sample holds only a part of the variants without activity.

B1: tRNA (parent)
chain: GUUCCGUUGGCGUAAUGGUAACGCGUCUCCCUCCUAAGGAGAAGACUGCGGGUUCGAGUCCCGUACGGAACG

Variants of: B1
Assay: yeast fitness relative to wild type (ratio to wild type); higher = fitter; tRNA-Arg(CCU), competitive growth, 37 C, YPD
How it was run: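 Changes in genotype frequencies gave Darwinian fitness relative to wild type. Frequencies were read by 100-nucleotide paired-end sequencing of gene amplicons before and after pooled Saccharomyces cerevisiae strains, carrying tRNA-Arg(CCU) gene variants at the native locus, were competed in YPD at 37°C for 24 hours in six replicates. A genotype was kept only with ≥ 100 starting reads, and estimates < 0.5 were set to 0.5.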

Row | Variant | yeast fitness
1 | U16A C30G A57U | ≤ 0.5
2 | U16A C30G G44C A65C | ≤ 0.5
3 | U16C A42G | 0.904
4 | U16A C24G C49G U53C | ≤ 0.5
5 | U16C A40U A65U | 0.588
6 | U16A C34A A36C A37G G56C C66A | ≤ 0.5
7 | U16A G56A | 0.875
8 | U16A C31A A69U | 0.62
9 | U16A G50C A65G | ≤ 0.5
10 | U16A G48C C55G G67C A70U | 0.604
11 | U16C A21C A37G A69G A70G | ≤ 0.5
12 | U16C C24U C29A U32A C46G A57C | 0.522
13 | U16A G39A C46U A57U G67A | ≤ 0.5
14 | U16A G17C A43U A45C C46A C62G | ≤ 0.5
15 | U16A G50C C66G | ≤ 0.5
16 | U16A G17A C22G C61U | ≤ 0.5
17 | U16A C34G U47A G52C | ≤ 0.5
18 | U16A G39C U54C C55U | ≤ 0.5
19 | U16C A37C C55G C62U | ≤ 0.5
20 | U16A G56C A57U C60U | ≤ 0.5
21 | U16A C27G C46G G67A | 0.505

Row | Variant | yeast fitness
22 | U16C A21U C30U C34G A36C | ≤ 0.5
23 | U16C A40C A57U | 0.575
24 | U16A C24G G51A | ≤ 0.5
25 | U16C C24U U53C C60G | 0.559
26 | U16A C55G C61U | ≤ 0.5
27 | U16A C24U G44C C61U C66U | ≤ 0.5
28 | U16A G18C A20G C22U U54G C55A | 0.512
29 | U16A C55U U59A A65C | ≤ 0.5
30 | U16C A21C A37G C55A | ≤ 0.5
31 | U16A C34A A40U G44A | ≤ 0.5
32 | U16A G25C A40C C49U | ≤ 0.5
33 | U16C C24G G44A C60U G67C | ≤ 0.5
34 | U16A C24U C61G A65G | ≤ 0.5
35 | U16A C34A A40U | ≤ 0.5
36 | U16A G25A C49A | ≤ 0.5
37 | U16A C31A C33G G38A C66U | ≤ 0.5
38 | U16C A37G A42C G67A | ≤ 0.5
39 | U16A G23C C29U C31G | ≤ 0.5
40 | U16A G58C | 0.963
41 | U16A U32C A42U | 0.637
42 | U16A C24U C62U | 0.692

Row | Variant | yeast fitness
43 | U16A G48A | 0.896
44 | U16A G48C | 0.967
45 | U16A U19C | 1.03
46 | U16A U19A | 0.952
47 | U16A C29U | 0.775
48 | U16C A21U | 0.756
49 | U16C A40U G52A C55A G56C | ≤ 0.5
50 | U16A C27U G38A | ≤ 0.5
51 | U16C A20U C30U G39C A45G A69C | 0.592
52 | U16C A36U A65U | ≤ 0.5
53 | U16A C55A | 0.699
54 | U16A C33A C34A | ≤ 0.5
55 | U16A G17C A43U A45C C46A | 0.613
56 | U16C A42C U53A | ≤ 0.5
57 | U16A G39C | 0.646
58 | U16A U54A | 0.573
59 | U16A U54G | 0.536
60 | U16A U19C C61A A65U | 0.6
61 | U16C C22U C33G C55G | 0.53
62 | U16A U35A A57G C62G | ≤ 0.5
63 | U16C A20C A36U C61U | ≤ 0.5

Row | Variant | yeast fitness
64 | U16A G39A C46U A57U C66U | ≤ 0.5
65 | U16A G23A C33A A65G | ≤ 0.5
66 | U16A C24U C29A | 0.57
67 | U16A C34U U54C | ≤ 0.5
68 | U16C C22U C24U C29U C49U C60U | ≤ 0.5
69 | U16C C22U A37U C49A C62U | 0.6
70 | U16C C27A A45U C60G A65U | 0.542
71 | U16A U19A A69C | 0.747
72 | U16A C49U G67A | 0.67
73 | U16A C61A C66U A69C | 0.697
74 | U16A C33U A45G C49A U53A | ≤ 0.5
75 | U16C C24G U32A G56A | 0.544
76 | U16A U32C C34U | ≤ 0.5
77 | U16C A21U A43U C61G | ≤ 0.5
78 | U16C A36U G63A | 0.772
79 | U16A C24U C34A | 0.656
80 | U16A C33G C49A | 0.537
81 | U16C A21U C31G | 0.537
82 | U16C A40G C46A | 0.712
83 | U16A C29G C30U A40U A70G | ≤ 0.5
84 | U16C C22A A40G C60A | ≤ 0.5
